According to ChEMBL document CHEMBL1128448, “Synthesis and antifungal activity of new azole derivatives containing an N-acylmorpholine ring” (1995):
In brackets after ≈: the same amount, converted by molar mass.

How the values were obtained:
Rattus norvegicus [1] = test: In vivo evaluation of antifungal activity against vaginal candidosis in rat at dose 0.1 mg/kg on 15th day; assay type: functional
Procedure, shortened: (§1)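 Groups of 10 female Wistar rats given estradiol 25 mg/kg sc on day -5, then vaginally inoculated with C. albicans on day 0. Infection is confirmed by culture of day-3 swabs. Compound is dosed orally once daily on days 3–5; controls get vehicle. Cure is scored by culture of vaginal swabs taken on days 10 and 15.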

Candida albicans [2] = test: In vitro evaluation of minimum inhibitory concentration against Candida albicans 76; assay type: functional; conditions: Candida albicans; read-out: MIC
Procedure, shortened: (§2)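 Stocks are 800 μg/mL in 50% ethanol. Each plate gets 10 μL of inoculum at 10^5 cfu/mL. Incubation at 25 °C, 48 h for yeasts and 120 h for dermatophytes and molds. Organisms are ATCC strains or clinical isolates.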

Pichia kudriavzevii = test: In vitro evaluation of minimum inhibitory concentration against Candida krusei 70; assay type: functional; procedure, shortened: as §2
Mus sp. [3] = test: In vivo evaluation of % survival rate after peroral administration on 3rd day at dose 1 mg/kg; assay type: functional; conditions: Mus sp., po
Nakaseomyces glabratus = test: In vitro evaluation of minimum inhibitory concentration against Torulopsis glabrata 78; assay type: functional; procedure, shortened: as §2
Candida albicans [4] = test: Evaluation of In vitro antifungal activity against Candida albicans C56 by broth macro dilution method; assay type: functional
Procedure, shortened: (§3)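 Yeast MIC and MFC by broth macrodilution per NCCLS M27-P in RPMI-1640 buffered with 0.165 M MOPS. Fluconazole in sterile water, other drugs in DMSO. C. parapsilosis ATCC 22019 is the reference strain in each run. MIC is the lowest concentration with turbidity ≤ the 80% inhibition standard. For MFC, 0.04 mL from clear tubes is plated on Sabouraud agar; MFC is the lowest concentration giving ≤1 colony.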

Candida parapsilosis [5] = test: Evaluation of In vitro antifungal activity against Candida parapsilosis ATCC 141095 by broth macro dilution method; assay type: functional; conditions: Lodderomyces parapsilosis; procedure, shortened: as §3
Microsporum canis = test: In vitro evaluation of minimum inhibitory concentration against Microsporum canis 47; assay type: functional; procedure, shortened: as §2
Candida parapsilosis [6] = test: Evaluation of In vitro antifungal activity against Candida parapsilosis C292 by broth macro dilution method; assay type: functional; conditions: Lodderomyces parapsilosis; procedure, shortened: as §3
Candida albicans [7] = test: Evaluation of In vitro antifungal activity against Candida albicans 60 by broth macro dilution method
Candida tropicalis [8] = test: Evaluation of In vitro antifungal activity against Candida tropicalis 50 by broth macro dilution method; assay type: functional; procedure, shortened: as §3
Rattus norvegicus [9] = test: In vivo evaluation of antifungal activity against vaginal candidosis in rat at dose 0.25 mg/kg on 15th day; assay type: functional
Procedure, shortened: (§4)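 Groups of 10 female Wistar rats given estradiol 25 mg/kg sc on day -5, infected intravaginally with C. albicans by sterile swab on day 0; infection confirmed on day 3 by swab culture (TSB, then Sabouraud agar). Oral dosing once daily on days 3, 4, 5; vehicle controls. Vaginal swabs cultured on days 10 and 15; read-out % cured (culture-negative).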

Candida tropicalis [10] = test: Evaluation of In vitro antifungal activity against Candida tropicalis 2.11 by broth macro dilution method; assay type: functional; procedure, shortened: as §3
Rattus norvegicus [11] = test: In vivo evaluation of antifungal activity against vaginal candidosis in rat at dose 0.25 mg/kg on 10th day; assay type: functional; procedure, shortened: as §4
Trichophyton rubrum = test: In vitro evaluation of minimum inhibitory concentration against Trichophyton rubrum 90; assay type: functional; procedure, shortened: as §2
Candida albicans [12] = test: Evaluation of In vitro antifungal activity against Candida albicans C52 by broth macro dilution method; assay type: functional; procedure, shortened: as §3
Candida parapsilosis [13] = test: Evaluation of In vitro antifungal activity against Candida parapsilosis 2.07 by broth macro dilution method; assay type: functional; conditions: Lodderomyces parapsilosis; procedure, shortened: as §3
Candida parapsilosis [14] = test: Evaluation of In vitro antifungal activity against Candida parapsilosis ATCC 22019 by broth macro dilution method; assay type: functional; conditions: Lodderomyces parapsilosis; procedure, shortened: as §3
Cryptococcus neoformans = test: Evaluation of In vitro antifungal activity against Cryptococcus neoformans 74 by broth macro dilution method; assay type: functional; procedure, shortened: as §3
Candida tropicalis [15] = test: In vitro evaluation of minimum inhibitory concentration against Candida tropicalis 2.11; assay type: functional; conditions: Candida tropicalis; read-out: MIC; procedure, shortened: as §2
Candida albicans [16] = test: Evaluation of In vitro antifungal activity against Candida albicans 2.01 by broth macro dilution method; assay type: functional; procedure, shortened: as §3
Candida albicans [17] = test: Evaluation of […] antifungal activity against Candida albicans 60 by broth macro dilution method; assay type: functional; procedure, shortened: as §3
Candida parapsilosis [18] = test: In vitro evaluation of minimum inhibitory concentration against Candida parapsilosis 61; assay type: functional; procedure, shortened: as §2
Candida albicans [19] = test: Evaluation of In vitro antifungal activity against Candida albicans ATCC 10231 by broth macro dilution method; assay type: functional; procedure, shortened: as §3
Rattus norvegicus [20] = test: In vivo evaluation of antifungal activity against vaginal candidosis in rat at dose 0.1 mg/kg on 10th day; assay type: functional; procedure, shortened: as §1
Mus sp. [21] = test: In vivo evaluation of % survival rate after peroral administration on 9th day at dose 1 mg/kg; assay type: functional; conditions: route oral, 1 mg/kg

Compound: C[C@@H](NC(=O)c1ccc(C(F)(F)F)cc1)[C@](O)(Cn1cncn1)c1ccc(F)cc1F
- Cure rate (Rattus norvegicus [1]): 20%
- MIC (Candida albicans [2]): 80 µg/mL (≈ 182 µM)
- MIC (Pichia kudriavzevii): 20 µg/mL (≈ 45.4 µM)
- survival at 1 mg/kg (Mus sp. [3]): 100%
- MIC (Nakaseomyces glabratus): 20 µg/mL (≈ 45.4 µM)
- MFC (Candida albicans [4]): > 64 µg/mL
- MIC (Candida albicans [4]): < 0.031 µg/mL
- MFC (Candida parapsilosis [5]): 32 µg/mL (≈ 72.7 µM)
- MIC (Candida parapsilosis [5]): 1 µg/mL (≈ 2.27 µM)
- MIC (Microsporum canis): 20 µg/mL (≈ 45.4 µM)
- MFC (Candida parapsilosis [6]): 4 µg/mL (≈ 9.08 µM)
- MIC (Candida parapsilosis [6]): 0.063 µg/mL (≈ 0.143 µM)
- MFC (Candida albicans [7]): > 64 µg/mL
- MFC (Candida tropicalis [8]): > 64 µg/mL
- MIC (Candida tropicalis [8]): 1 µg/mL (≈ 2.27 µM)
- Cure rate (Rattus norvegicus [9]): 100%
- MFC (Candida tropicalis [10]): 64 µg/mL (≈ 145 µM)
- MIC (Candida tropicalis [10]): 0.25 µg/mL (≈ 0.568 µM)
- Cure rate (Rattus norvegicus [11]): 100%
- MIC (Trichophyton rubrum): 10 µg/mL (≈ 22.7 µM)
- MFC (Candida albicans [12]): > 64 µg/mL
- MIC (Candida albicans [12]): < 0.031 µg/mL
- MFC (Candida parapsilosis [13]): 64 µg/mL (≈ 145 µM)
- MIC (Candida parapsilosis [13]): 0.063 µg/mL (≈ 0.143 µM)
- MFC (Candida parapsilosis [14]): 2 µg/mL (≈ 4.54 µM)
- MIC (Candida parapsilosis [14]): 0.125 µg/mL (≈ 0.284 µM)
- MFC (Cryptococcus neoformans): > 64 µg/mL
- MIC (Cryptococcus neoformans): < 0.031 µg/mL
- MIC (Candida tropicalis [15]): 80 µg/mL (≈ 182 µM)
- MFC (Candida albicans [16]): > 64 µg/mL
- MIC (Candida albicans [16]): 0.125 µg/mL (≈ 0.284 µM)
- MIC (Candida albicans [17]): < 0.031 µg/mL
- MIC (Candida parapsilosis [18]): 2.5 µg/mL (≈ 5.68 µM)
- MFC (Candida albicans [19]): > 64 µg/mL
- MIC (Candida albicans [19]): 0.063 µg/mL (≈ 0.143 µM)
- Cure rate (Rattus norvegicus [20]): 0%
- Survival (Mus sp. [21]): 100%
